Screening results: PubChem, several laboratories
A selection: hits, their analogues and other compounds. The true share with any hit is near 2.2%.
TRAIL sens C8 = sensitizes caspase-8 expressing cells to TRAIL | NB7+C8 cells + TRAIL, ATPlite viability luminescence | inhibition (viability loss, TRAIL sensitization), % at 10 µM | hit rate 1% among 360,000 | AID 624354;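 active means compounds causing at least 50% loss of cell viability in the single-dose screen, relative to plate controls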
FLuc inhib CS = inhibits firefly luciferase, flagging false hits in luciferase inhibition screens; P08659; ATPLite firefly luciferase biochemical luminescence, 10 min; inhibition, % at 10 µM; hit rate 1.5% among 200,000;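 active means inhibition above about 50% when tested at 10 µM, limit read from the data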
Target sequence (P08659 whole entry, looked up): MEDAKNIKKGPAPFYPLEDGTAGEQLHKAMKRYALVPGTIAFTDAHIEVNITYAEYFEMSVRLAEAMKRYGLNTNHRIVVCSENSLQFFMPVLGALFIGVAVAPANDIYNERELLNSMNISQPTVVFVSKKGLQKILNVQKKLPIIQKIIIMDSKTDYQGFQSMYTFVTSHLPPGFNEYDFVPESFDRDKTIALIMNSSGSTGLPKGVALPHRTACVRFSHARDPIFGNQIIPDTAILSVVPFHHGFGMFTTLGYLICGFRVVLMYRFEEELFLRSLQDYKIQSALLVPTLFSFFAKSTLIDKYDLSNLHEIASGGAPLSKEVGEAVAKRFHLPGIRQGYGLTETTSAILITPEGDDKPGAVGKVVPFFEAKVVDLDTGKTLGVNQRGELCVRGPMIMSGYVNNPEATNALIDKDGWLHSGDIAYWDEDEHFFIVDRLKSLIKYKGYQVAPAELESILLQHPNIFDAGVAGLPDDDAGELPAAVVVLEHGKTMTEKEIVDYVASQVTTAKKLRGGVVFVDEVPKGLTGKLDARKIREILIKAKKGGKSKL
PPC-1+TRAIL kill = PPC-1 cancer cell killing with TRAIL present; PPC-1 cells + TRAIL, ATPLite viability luminescence; hit rate 0.41% among 220,000; cell killing (% activity), % at 4 µM or 5 µM;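 active means cell killing above 50% in the first pass at 4 µM, then a duplicate retest at 5 µM averaging 50% or more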;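 further: plate controls were cells with TRAIL plus DMSO for no effect and medium-only wells lacking cells for full effect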
FLuc stim CS = firefly luciferase counter-screen for stimulation assays; P08659; AID 1027; ATPlite luciferase biochemical, luminescence, 10 min; 0 = ATP-free wells, 1 = DMSO control; activation factor at 10 µM; 200,000 tested, under 10 active;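 active means luciferase activation factor, scaled between plate controls, of at least 2 with compound at 10 µM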
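Material: Luciferase/luciferin reagent mix | Doses: Test compounds dosed from 2 mM stocks in 100% DMSO | Timing: 10 min incubation after luciferase reagent addition, room temperature | Measured by: Luminescence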
NF-kB neuron act = NF-kB expression increase, human neuronal cells. AID 1239. NF-kB reporter expression; active compounds read high. hit rate 1.6% among 190,000. fold change at 12.5 µM; in the data active means fold change above about 3.3
APP 5'UTR act = APP 5'UTR luciferase reporter activation; SH-SY5Y APP 5'UTR luciferase reporter, luminescence; zero percent = DMSO vehicle wells; activation, % at 2 µM; hit rate 1% among 190,000;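 active means activation above a set limit, based on mean plus 3 SD of controls, cut at about 140% in these data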
* hit, by the source's call.

How did COC(=O)c1ccccc1NS(=O)(=O)c1c(C)noc1C do in these assays?
TRAIL sens C8: -8.1

Results for Clc1ccccc1-c1nc(-c2ccccc2)n[nH]1 ?
TRAIL sens C8: 21.3; FLuc inhib CS: 26.7; PPC-1+TRAIL kill: 8.8; FLuc stim CS: 0.7; NF-kB neuron act: 4.05*; APP 5'UTR act: 109.2

Results for O=C(C=Cc1ccccn1)c1ccccc1 ?
TRAIL sens C8: -1.0

How did CC1CCc2nc(NC(=O)c3ccc(N4C(=O)CCC4=O)cc3)sc2C1 (stereo unspecified) do in these assays?
TRAIL sens C8: -8.5

How did CCc1ccc(NC(=O)c2noc3c2CCCCC3)cc1 do in these assays?
TRAIL sens C8: 20.2; FLuc inhib CS: 9.9; PPC-1+TRAIL kill: 6.4; FLuc stim CS: 0.9; NF-kB neuron act: 4.48*; APP 5'UTR act: 201.5*

Results for COc1ccc(N/C(C)=C/C(=S)Nc2ccccc2)cc1 ?
TRAIL sens C8: -0.6; FLuc inhib CS: 2.3; PPC-1+TRAIL kill: -8.1; FLuc stim CS: 1; NF-kB neuron act: 1.69; APP 5'UTR act: 7.6

How did CN(C)c1ccc(-c2nnc(-c3cccs3)o2)cc1 do in these assays?
TRAIL sens C8: 46.0; FLuc inhib CS: 71.8*; PPC-1+TRAIL kill: 42.7; FLuc stim CS: 0.3; NF-kB neuron act: 7.23*; APP 5'UTR act: 163.3*

What do the screens show for `CC1(C)CC(=O)C2=C(C1)OC1=C(C(=O)CC(C)(C)C1)C2c1ccc(O)cc1O`?
TRAIL sens C8: 44.7; FLuc inhib CS: 3.7; PPC-1+TRAIL kill: 18.6; FLuc stim CS: 1; NF-kB neuron act: 6.18*; APP 5'UTR act: -41.4

What do the screens show for `COc1ccc(C(O)c2nc(-c3cnc4ccccc4c3)cs2)cc1` (stereo unspecified)?
TRAIL sens C8: -4.1

How did Cc1nc2ccc([N+](=O)[O-])cc2nc1C do in these assays?
TRAIL sens C8: -18.1; FLuc inhib CS: -2.7; PPC-1+TRAIL kill: 15.2; FLuc stim CS: 1; NF-kB neuron act: 1.39; APP 5'UTR act: 4.5

How did O=c1[nH]c(N/N=C\c2ccc(F)cc2)nc2ccccc12 do in these assays?
TRAIL sens C8: 44.3; FLuc inhib CS: 64.2*; PPC-1+TRAIL kill: 29.3; FLuc stim CS: 0.4; NF-kB neuron act: 4.13*; APP 5'UTR act: 188.8*

How did COCCNC(=O)c1cc(-c2ccc(-c3ccccc3)cc2)nc2ccccc12 do in these assays?
TRAIL sens C8: 56.4*

What do the screens show for `O[C@@H]1CN(Cc2cccs2)[C@@H](c2ccccc2)C[C@H]1n1cc(-c2ccc(F)cc2)nn1`?
TRAIL sens C8: 9.4

How did O=C(COC(=O)c1ccccc1SCC(=O)N1CCCC1)NCc1ccccc1 do in these assays?
TRAIL sens C8: 6.9

What do the screens show for `O=C(/C=C/c1ccco1)Oc1cc(Br)cc(/C=N/NC(=O)c2ccccc2O)c1`?
TRAIL sens C8: 43.7; FLuc inhib CS: -0.3; PPC-1+TRAIL kill: 51.7*; FLuc stim CS: 1; NF-kB neuron act: 1.1; APP 5'UTR act: -63.7

How did O=C(Cc1nc(=O)c2ccccc2s1)Nc1ccccc1 do in these assays?
TRAIL sens C8: 20.4; FLuc inhib CS: 35.9; PPC-1+TRAIL kill: 29.0; FLuc stim CS: 0.6; NF-kB neuron act: 5.76*; APP 5'UTR act: 189.3*

What do the screens show for `Cc1occc1C(=O)N=Nc1c(O)n(C)c2ccccc12`?
TRAIL sens C8: 34.8; FLuc inhib CS: 59.6*; PPC-1+TRAIL kill: 40.6; FLuc stim CS: 0.4; NF-kB neuron act: 3.05; APP 5'UTR act: 111.6

How did Cc1cc(/C=C2/NC(=S)NC2=O)c(C)n1-c1cccnc1 do in these assays?
TRAIL sens C8: 16.2; FLuc inhib CS: 71.2*; PPC-1+TRAIL kill: 5.8; FLuc stim CS: 0.3; NF-kB neuron act: 1.63; APP 5'UTR act: -1.4

Results for O=C(NCCc1cccs1)c1ccc(Cl)c(Cl)c1 ?
TRAIL sens C8: 9.0; FLuc inhib CS: 23.1; PPC-1+TRAIL kill: 36.0; FLuc stim CS: 0.8; NF-kB neuron act: 3.77*; APP 5'UTR act: 63.1
